Results from ChEMBL document CHEMBL1177810, “Acid-catalyzed synthesis of 10-substituted triazolyl artemisinins and their growth inhibitory activity against various cancer cells” (2010).

Experiments:
SiHa = assay: Cytotoxicity against human SiHa cells after 72 hrs by MTT assay; type: functional
In short: (§1)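 Cells seeded at 5×10^3 per well in DMEM with 10% FBS, preincubated 4 h, then exposed to serial dilutions for 72 h. MTT at 1 mg/mL added for 4 h at 37 °C, formazan dissolved in DMSO, absorbance read at 570 nm. Triplicate assays; GI50 from non-linear regression of sigmoidal dose-response curves.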

DLD-1 = assay: Cytotoxicity against human DLD1 cells after 72 hrs by MTT assay; type: functional; conditions: DLD-1, 72 h; in short: as §1
[1] = Cytotoxicity against human A172 cells after 72 hrs by MTT assay; type: functional; conditions: A 172, 72 h; in short: as §1
B16 = assay: Cytotoxicity against mouse B16 cells after 72 hrs by MTT assay; type: functional; conditions: B16, 72 h; in short: as §1
[2] = Cytotoxicity against human U87 cells after 72 hrs by MTT assay; type: functional, U-87MG ATCC; conditions: U-87 MG; in short: as §1
HeLa = assay: Cytotoxicity against human HeLa cells after 72 hrs by MTT assay; type: functional; in short: as §1

Structure (SMILES) | GI50 (SiHa) [nM] | GI50 (DLD-1) [nM] | GI50 [1] [nM] | GI50 (B16) [nM] | GI50 [2] [nM] | GI50 (HeLa) [nM]
C[C@H]1[C@H](n2nncc2-c2ccc(F)cc2)O[C@@H]2O[C@]3(C)CC[C@H]4[C@H](C)CC[C@@H]1[C@@]24OO3 | 80 | 310 | 80 | 770 | 90 | 60
C[C@H]1[C@H](n2cc(-c3ccc(F)cc3)nn2)O[C@@H]2O[C@]3(C)CC[C@H]4[C@H](C)CC[C@@H]1[C@@]24OO3 | 140 | 480 | 130 | 110 | 160 | 50
C[C@H]1[C@H](n2cc(-c3ccccc3C(F)(F)F)nn2)O[C@@H]2O[C@]3(C)CC[C@H]4[C@H](C)CC[C@@H]1[C@@]24OO3 | 320 | 2380 | 290 | 340 | 290 | 190
CCCCCc1ccc(-c2cn([C@H]3O[C@@H]4O[C@]5(C)CC[C@H]6[C@H](C)CC[C@@H]([C@@H]3C)[C@@]46OO5)nn2)cc1 | 440 | 840 | 260 | 340 | 270 | 240
C[C@@H]1[C@@H](n2cc(-c3cccc(Cl)c3)nn2)O[C@@H]2O[C@]3(C)CC[C@H]4[C@H](C)CC[C@@H]1[C@@]24OO3 | 410 | 1170 | 330 | 280 | 350 | 210
C[C@H]1[C@H](n2nncc2-c2cccc(Cl)c2)O[C@@H]2O[C@]3(C)CC[C@H]4[C@H](C)CC[C@@H]1[C@@]24OO3 | 160 | 40 | 130 | 100 | 100 | 60
COc1ccc(-c2cnnn2[C@@H]2O[C@@H]3O[C@]4(C)CC[C@H]5[C@H](C)CC[C@@H]([C@H]2C)[C@@]35OO4)cc1 | 240 | 880 | 210 | 290 | 230 | 90
C[C@@H]1[C@@H](n2cc(-c3ccccc3)nn2)O[C@@H]2O[C@]3(C)CC[C@H]4[C@H](C)CC[C@@H]1[C@@]24OO3 | 140 | 280 | 110 | 200 | 150 | 30
C[C@H]1[C@H](n2nncc2-c2ccccc2C(F)(F)F)O[C@@H]2O[C@]3(C)CC[C@H]4[C@H](C)CC[C@@H]1[C@@]24OO3 | 80 | 170 | 80 | 80 | 80 | 70
C[C@H]1[C@H](n2nncc2-c2ccccc2)O[C@@H]2O[C@]3(C)CC[C@H]4[C@H](C)CC[C@@H]1[C@@]24OO3 | 140 | 600 | 150 | 220 | 200 | 40
C[C@H]1[C@H](n2cc(-c3ccccc3)nn2)O[C@@H]2O[C@]3(C)CC[C@H]4[C@H](C)CC[C@@H]1[C@@]24OO3 | 730 | 930 | 570 | 780 | 500 | 580
CCCCCc1ccc(-c2cnnn2[C@@H]2O[C@@H]3O[C@]4(C)CC[C@H]5[C@H](C)CC[C@@H]([C@H]2C)[C@@]35OO4)cc1 | 100 | 220 | – | 80 | 90 | 40
Cc1ccc(-c2cn([C@@H]3O[C@@H]4O[C@]5(C)CC[C@H]6[C@H](C)CC[C@@H]([C@H]3C)[C@@]46OO5)nn2)cc1 | 120 | 400 | 90 | 120 | 280 | 110
CCCCCc1ccc(-c2cn([C@@H]3O[C@@H]4O[C@]5(C)CC[C@H]6[C@H](C)CC[C@@H]([C@H]3C)[C@@]46OO5)nn2)cc1 | 80 | 140 | 70 | 70 | 70 | 90
COc1ccc(-c2cn([C@H]3O[C@@H]4O[C@]5(C)CC[C@H]6[C@H](C)CC[C@@H]([C@@H]3C)[C@@]46OO5)nn2)cc1 | 70 | 220 | 70 | 100 | 70 | 100
C[C@@H]1[C@@H](n2cc(-c3cc(F)cc(F)c3)nn2)O[C@@H]2O[C@]3(C)CC[C@H]4[C@H](C)CC[C@@H]1[C@@]24OO3 | 460 | 1280 | 540 | 700 | 450 | 240
C[C@@H]1[C@@H](n2cc(-c3ccc(F)cc3)nn2)O[C@@H]2O[C@]3(C)CC[C@H]4[C@H](C)CC[C@@H]1[C@@]24OO3 | 960 | 2150 | 560 | 840 | 630 | 410
C[C@H]1[C@H](n2nncc2-c2cc(F)cc(F)c2)O[C@@H]2O[C@]3(C)CC[C@H]4[C@H](C)CC[C@@H]1[C@@]24OO3 | 70 | 170 | 100 | 100 | 170 | 80
C[C@H]1[C@H](n2cc(-c3cc(F)cc(F)c3)nn2)O[C@@H]2O[C@]3(C)CC[C@H]4[C@H](C)CC[C@@H]1[C@@]24OO3 | 120 | 300 | 140 | 130 | 130 | 50
C[C@H]1[C@H](n2cc(-c3cccc(Cl)c3)nn2)O[C@@H]2O[C@]3(C)CC[C@H]4[C@H](C)CC[C@@H]1[C@@]24OO3 | 240 | 290 | 310 | 210 | 250 | 90
Cc1ccc(-c2cn([C@H]3O[C@@H]4O[C@]5(C)CC[C@H]6[C@H](C)CC[C@@H]([C@@H]3C)[C@@]46OO5)nn2)cc1 | 1580 | 160 | 1740 | 700 | 1340 | 730
Cc1ccc(-c2cnnn2[C@@H]2O[C@@H]3O[C@]4(C)CC[C@H]5[C@H](C)CC[C@@H]([C@H]2C)[C@@]35OO4)cc1 | 190 | 290 | 100 | 110 | 110 | 40
C[C@@H]1[C@@H](n2cc(-c3ccccc3C(F)(F)F)nn2)O[C@@H]2O[C@]3(C)CC[C@H]4[C@H](C)CC[C@@H]1[C@@]24OO3 | 620 | 1070 | 400 | 480 | 530 | 350
COc1ccc(-c2cn([C@@H]3O[C@@H]4O[C@]5(C)CC[C@H]6[C@H](C)CC[C@@H]([C@H]3C)[C@@]46OO5)nn2)cc1 | 360 | 490 | 300 | 130 | 390 | 130
CC(=O)O[C@H]1C(=O)[C@@]2(C)[C@H]([C@H](OC(=O)c3ccccc3)[C@]3(O)C[C@H](OC(=O)[C@H](O)[C@@H](NC(=O)c4ccccc4)c4ccccc4)C(C)=C1C3(C)C)[C@]1(OC(C)=O)CO[C@@H]1C[C@@H]2O [PACLITAXEL] | 30 | 10 | 10 | 10 | 20 | 20
